Data on four compounds can be found in ChEMBL document CHEMBL4665627 (Eur J Med Chem, 2019).

The subject of assay [1] is Saccharomyces cerevisiae. In words: Inhibition of Saccharomyces cerevisiae CGMCC 2.145 chitin synthase at 300 ug/ml using GlcNAc and UDP-GlcNAc as substrate incubated for 60 mins by microplate reader analysis relative to control. Conditions: dose 300.0 µg/ml. In a few lines:
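Chitin synthase inhibition ratio measured at 300 µg/mL test compound, relative to untreated control.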

The nature of assay [2]: Inhibition of Saccharomyces cerevisiae CGMCC 2.145 chitin synthase using GlcNAc and UDP-GlcNAc as substrate incubated for 60 mins by microplate reader analysis. The method, boiled down: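 Chitin synthase IC50 determined from concentration–inhibition curves.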
For assay [3], the system named is Candida albicans. In words: Antifungal activity against Candida albicans assessed as inhibition of fungal growth after 24 hrs by CLSI protocol based two fold serial dilution method. It is filed as functional. In a few lines:
(§1)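 Two-fold serial broth dilution in 96-well plates following CLSI; MIC (mM) taken as the lowest concentration giving complete growth inhibition; MIC values from three independent experiments.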

Assay [4] relates to Acinetobacter baumannii. The assay is described as follows: Antibacterial activity against Acinetobacter baumannii assessed as inhibition of bacterial growth after 24 hrs by CLSI protocol based two fold serial dilution method. It is filed as functional. In a few lines: as §1
Assay [5] deals with Staphylococcus aureus. In words: Antibacterial activity against methicillin-resistant Staphylococcus aureus N315 assessed as inhibition of bacterial growth after 24 hrs by CLSI protocol based two fold serial dilution method. It is filed as functional.
Assay [6] deals with Enterococcus faecalis. In words: Antibacterial activity against Enterococcus faecalis assessed as inhibition of bacterial growth after 24 hrs by CLSI protocol based two fold serial dilution method. It is filed as functional. In a few lines: as §1
Assay [7] deals with Staphylococcus aureus. In words: Antibacterial activity against Staphylococcus aureus ATCC 25923 assessed as inhibition of bacterial growth after 24 hrs by CLSI protocol based two fold serial dilution method. It is filed as functional. In a few lines:
as §1

Assay [8] deals with Klebsiella pneumoniae. In words: Antibacterial activity against Klebsiella pneumoniae assessed as inhibition of bacterial growth after 24 hrs by CLSI protocol based two fold serial dilution method. It is filed as functional. The method, boiled down: as §1
Assay [9] has as its system Escherichia coli. The assay is described as follows: Antibacterial activity against Escherichia coli ATCC 25922 assessed as inhibition of bacterial growth after 24 hrs by CLSI protocol based two fold serial dilution method. Format: functional. In a few lines: as §1
For assay [10], the system named is Candida albicans. In words: Antifungal activity against Candida albicans ATCC 90023 assessed as inhibition of fungal growth after 24 hrs by CLSI protocol based two fold serial dilution method. It is filed as functional. The method, boiled down:
as §1

Assay [11] concerns Escherichia coli. In words: Antibacterial activity against Escherichia coli assessed as inhibition of bacterial growth after 24 hrs by CLSI protocol based two fold serial dilution method. Format: functional. In a few lines:
as §1

Assay [12] has as its system Candida tropicalis. In words: Antifungal activity against Candida tropicalis assessed as inhibition of fungal growth after 24 hrs by CLSI protocol based two fold serial dilution method. It is filed as functional. The method, boiled down: as §1
Assay [13] has as its system Staphylococcus aureus. The assay is described as follows: Antibacterial activity against Staphylococcus aureus ATCC 29213 assessed as inhibition of bacterial growth after 24 hrs by CLSI protocol based two fold serial dilution method. It is filed as functional.
In assay [14] the test system is Pseudomonas aeruginosa. In words: Antibacterial activity against Pseudomonas aeruginosa ATCC 27853 assessed as inhibition of bacterial growth after 24 hrs by CLSI protocol based two fold serial dilution method. Format: functional. The method, boiled down:
as §1

The test system of assay [15] is Staphylococcus aureus. In words: Antibacterial activity against Staphylococcus aureus assessed as inhibition of bacterial growth after 24 hrs by CLSI protocol based two fold serial dilution method. Format: functional. The method, boiled down: as §1
For assay [16], the system named is Candida parapsilosis. The assay is described as follows: Antifungal activity against Candida parapsilosis ATCC 22019 assessed as inhibition of fungal growth after 24 hrs by CLSI protocol based two fold serial dilution method. It is filed as functional. Conditions: Lodderomyces parapsilosis. In a few lines:
as §1

Assay [17] relates to Pseudomonas aeruginosa. The assay is described as follows: Antibacterial activity against Pseudomonas aeruginosa assessed as inhibition of bacterial growth after 24 hrs by CLSI protocol based two fold serial dilution method. It is filed as functional. The method, boiled down: as §1
Assay [18] concerns Aspergillus fumigatus. The assay is described as follows: Antifungal activity against Aspergillus fumigatus assessed as inhibition of fungal growth after 24 hrs by CLSI protocol based two fold serial dilution method. Format: functional. The method, boiled down:
as §1

Assay [19] deals with Klebsiella pneumoniae. The assay is described as follows: Antibacterial activity against Klebsiella pneumoniae measured every 24 hrs after several passages by serial dilution method. It is filed as functional, organism-based.

Converted amounts (≈) assume the structure as drawn. The source made the active and inactive calls. No cut-off for these calls is given here.

`NC(=O)OC[C@H](O)[C@@H](O)[C@H](N)C(=O)N[C@H](C(=O)O)[C@H]1O[C@@H](n2cc(CO)c(=O)[nH]c2=O)[C@H](O)[C@@H]1O` [POLYOXIN B]: the inhibition in assay [1] is 81%. Also, 120 µM corresponded to half-maximal inhibition in assay [2] (IC50).

Take `CCn1cc(-c2csc(N)n2)c(=O)c2cc(F)c(N3CCN(CCO)CC3)cc21`: the MIC amounted to 153 µM (≈ 63.9 µg/mL) in assay [3]; 153 µM (≈ 63.9 µg/mL) in assay [4]; 153 µM (≈ 63.9 µg/mL) in assay [5]; 38 µM (≈ 15.9 µg/mL) in [6]; 77 µM (≈ 32.1 µg/mL) in assay [7]; 19 µM (≈ 7.93 µg/mL) in [8]. For the same compound, the MIC in assay [9] worked out at 153 µM (≈ 63.9 µg/mL); in assay [10], 153 µM (≈ 63.9 µg/mL); in assay [11] it was 153 µM (≈ 63.9 µg/mL); in assay [12], 153 µM (≈ 63.9 µg/mL); in assay [13], 153 µM (≈ 63.9 µg/mL); in assay [14] it was 38 µM (≈ 15.9 µg/mL). In addition, the MIC in [15] is 153 µM (≈ 63.9 µg/mL); in assay [16], 77 µM (≈ 32.1 µg/mL); in assay [17], 77 µM (≈ 32.1 µg/mL); in [18] it was 153 µM (≈ 63.9 µg/mL). Moreover, the inhibition in assay [1] turned out to be 48.3%.

`CCn1cc(C(=O)O)c(=O)c2cc(F)c(N3CCNCC3)cc21` [NORFLOXACIN]: the MIC in assay [4] came out at 25 µM (≈ 7.98 µg/mL); in assay [5], 25 µM (≈ 7.98 µg/mL); in [6], 13 µM (≈ 4.15 µg/mL); in [7], 3 µM (≈ 0.958 µg/mL); in [8] it was 13 µM (≈ 4.15 µg/mL); in assay [9], 25 µM (≈ 7.98 µg/mL). In addition, the MIC in assay [11] was 50 µM (≈ 16 µg/mL); in assay [13], 6 µM (≈ 1.92 µg/mL); in assay [14], 2 µM (≈ 0.639 µg/mL); in [15] it was 2 µM (≈ 0.639 µg/mL); in assay [17], 6 µM (≈ 1.92 µg/mL). Besides, the outcome in assay [19] was inactive.

Turning to `CCn1cc(-c2csc(N)n2)c(=O)c2cc(F)c(N3CCN(Cc4ccc(Cl)cc4)CC3)cc21`, the MIC in assay [3] is 32 µM (≈ 15.9 µg/mL); in assay [4] it was 32 µM (≈ 15.9 µg/mL); in assay [5], 16 µM (≈ 7.97 µg/mL); in assay [6], 16 µM (≈ 7.97 µg/mL); in assay [7], 16 µM (≈ 7.97 µg/mL); in assay [8], 129 µM (≈ 64.2 µg/mL). Further, the MIC in [9] turned out to be 32 µM (≈ 15.9 µg/mL); in assay [10], 64 µM (≈ 31.9 µg/mL); in [11] it was 32 µM (≈ 15.9 µg/mL); in assay [12], 32 µM (≈ 15.9 µg/mL); in [13], 64 µM (≈ 31.9 µg/mL); in assay [14] it was 32 µM (≈ 15.9 µg/mL). The MIC in [15] was 64 µM (≈ 31.9 µg/mL); in assay [16], 16 µM (≈ 7.97 µg/mL); in assay [17], 257 µM (≈ 128 µg/mL); in [18], 515 µM (≈ 256 µg/mL). Also, in assay [1], the inhibition amounted to 56.2%. In [2], this compound came in with an IC50 of 320 µM.
